pEC50, pIC50: −log10 of the molar value.
What was measured:
MT4 = experiment: Evaluated for 50% antiviral effective concentration based on inhibition of HIV-1 (HTLV-IIIB) induced cytopathogenicity in MT-4 cells; type: functional, cell-based; details: Homo sapiens
Method in brief: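 MT-4 cells were infected with HIV-1 HTLV-IIIB at MOI 0.02 and cultured with a range of compound concentrations for 4 days. Viable cells were counted by MTT.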

[1] = Evaluated for 50% cytotoxic concentration based on reduction of viability of mock-infected cells; type: cell-based; details: human, MT4 cells (mock-infected)
Method in brief: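 Mock-infected MT-4 cells were cultured with a range of compound concentrations for 4 days, and viability was read by MTT.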

[2] = target: Human immunodeficiency virus type 1 reverse transcriptase (Human immunodeficiency virus 1, UniProt Q72547); experiment: Inhibition of purified HIV-1 reverse transcriptase
Method in brief: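 Recombinant dimeric RT expressed in E. coli (HIV-1 p66/p51, HIV-2 p68/p55), 0.08 μg per reaction; identical conditions for both enzymes. Buffer: 50 mM Tris-HCl pH 8.0, 150 mM KCl, 5 mM MgCl2, 0.5 mM EGTA, 5 mM DTT, 0.3 mM glutathione. Template-primer poly(rA)·oligo(dT)12-18 with 20 μM TTP plus [3H]TTP. Compound in DMSO or water. Incubated 1 h at 37 °C, stopped with EGTA. Incorporation read on DE-81 filters by scintillation.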

Row | pIC50 [2] | SMILES | pEC50 (MT4) | CC50 [1] [µM]
1 |  | Nc1ccc2c(S(=O)(=O)O)cc(S(=O)(=O)O)c(N)c2c1O | < 5.11 | 7.7
2 | < 3.07 | O=S(=O)(O)c1cc(NS(=O)(=O)c2ccc(-c3ccc(S(=O)(=O)Nc4cc(S(=O)(=O)O)cc5cc(S(=O)(=O)O)cc(S(=O)(=O)O)c45)cc3)cc2)c2c(S(=O)(=O)O)cc(S(=O)(=O)O)cc2c1 | 4.44 | > 100
3 | < 3.00 | O=S(=O)(O)c1ccc(-c2ccc(S(=O)(=O)Nc3cc(S(=O)(=O)O)cc4cc(S(=O)(=O)O)cc(S(=O)(=O)O)c34)cc2)cc1 | < 4.00 | > 100
4 | 4.26 | CCCCCCCCCCCCCCCC(=O)Nc1cc(S(=O)(=O)O)cc2cc(S(=O)(=O)O)cc(S(=O)(=O)O)c12 | < 4.38 | 42
5 | < 3.00 | CC(=O)Nc1cc(S(=O)(=O)O)cc2cc(S(=O)(=O)O)cc(S(=O)(=O)O)c12 | < 4.00 | > 100
6 | < 3.00 | CC(=O)Nc1cc(S(=O)(=O)O)cc2cc(S(=O)(=O)O)cc(OC(C)=O)c12 | < 3.30 | > 500
7 | < 3.00 | O=C(O)CCCC(=O)Nc1cc(S(=O)(=O)O)cc2cc(S(=O)(=O)O)cc(O)c12 | < 3.30 | > 500
8 | < 3.00 | COc1cc(S(=O)(=O)O)cc2cc(S(=O)(=O)[O-])cc([N+](C)(C)C)c12 | < 3.30 | > 500
9 | < 3.00 | COc1cc(S(=O)(=O)O)cc2cc(S(=O)(=O)O)cc(N(C)C)c12 | < 3.30 | > 500
10 | 3.87 | O=C(O)CCCCCCCCC(=O)Nc1cc(S(=O)(=O)O)cc2cc(S(=O)(=O)O)cc(O)c12 | 3.87 | > 500
11 | < 3.00 | Nc1cc(S(=O)(=O)O)cc2cc(S(=O)(=O)O)cc(S(=O)(=O)O)c12 | < 4.00 | > 100
12 | 3.87 | O=C(CCCCCCCCCCC(=O)Nc1cc(S(=O)(=O)O)cc2cc(S(=O)(=O)O)cc(S(=O)(=O)O)c12)Nc1cc(S(=O)(=O)O)cc2cc(S(=O)(=O)O)cc(S(=O)(=O)O)c12 | < 4.29 | > 100
13 | 3.79 | Nc1c(S(=O)(=O)O)cc2cc(S(=O)(=O)O)cc(O)c2c1O | < 4.92 | 12
14 | < 3.00 | CC(=O)Oc1cc(S(=O)(=O)O)cc2cc(S(=O)(=O)O)cc(OC(C)=O)c12 | < 3.34 | 461
15 | < 3.00 | CC(=O)Oc1cc(S(=O)(=O)O)cc2cc(S(=O)(=O)O)c(N=Nc3ccccc3)c(OC(C)=O)c12 | < 3.30 | > 500
16 | 3.37 | O=C(O)c1cc(NS(=O)(=O)c2ccc(-c3ccc(S(=O)(=O)Nc4cc(C(=O)O)c(O)c(S(=O)(=O)O)c4)cc3)cc2)cc(S(=O)(=O)O)c1O | 4.28 | 247
17 |  | CCCCCCCCCCCCCCCC(=O)Nc1cc(S(=O)(=O)O)cc2cc(S(=O)(=O)O)cc(O)c12 | 4.43 | 250
18 |  | CCCCCCCCCCCCCCCC(=O)Oc1cc(S(=O)(=O)O)cc2cc(S(=O)(=O)O)cc(OC(=O)CCCCCCCCCCCCCCC)c12 | < 4.82 | 15
19 | 3.33 | O=C(Nc1cc(S(=O)(=O)O)cc2cc(S(=O)(=O)O)cc(O)c12)c1ccccc1 | 3.45 | > 500
20 | 3.61 | CC(=O)Nc1cc(S(=O)(=O)O)cc2cc(S(=O)(=O)O)cc(O)c12 | 4.28 | 402
21 | < 3.00 | Nc1ccc2cc(S(=O)(=O)O)cc(S(=O)(=O)O)c2c1 | < 3.30 | > 500
22 | 3.90 | O=S(=O)(O)c1cc(S(=O)(=O)O)c2cc(NS(=O)(=O)c3ccc(-c4ccc(S(=O)(=O)Nc5ccc6cc(S(=O)(=O)O)cc(S(=O)(=O)O)c6c5)cc4)cc3)ccc2c1 | 4.53 | > 500
23 | 4.28 | O=C(CCCCCCCCC(=O)Nc1cc(S(=O)(=O)O)cc2cc(S(=O)(=O)O)cc(O)c12)Nc1cc(S(=O)(=O)O)cc2cc(S(=O)(=O)O)cc(O)c12 | 5.01 | 288
24 | < 3.00 | Nc1cc(S(=O)(=O)O)cc2cc(S(=O)(=O)O)cc(O)c12 | < 3.28 | 529
25 | 4.30 | Nc1cc(S(=O)(=O)O)c2ccccc2c1N | < 3.72 | 189
26 |  | O=S(=O)(O)c1cc(O)c2c(O)cc(S(=O)(=O)O)cc2c1 [CHROMOTROPATE] | < 2.93 | 1180
27 |  | Cc1ccc(C(=O)Nc2ccc(S(=O)(=O)O)c3cc(S(=O)(=O)O)cc(S(=O)(=O)O)c23)cc1NC(=O)c1cccc(NC(=O)Nc2cccc(C(=O)Nc3cc(C(=O)Nc4ccc(S(=O)(=O)O)c5cc(S(=O)(=O)O)cc(S(=O)(=O)O)c45)ccc3C)c2)c1 [SURAMIN] | 5.09 | 250
